Source: paper PMC3306175 (Journal of Immunology (Baltimore, Md. : 1950), 2009)
Peptide text beside a SMILES is read from it.

How the values were obtained:
[1] = test system: gliadin-reactive intestinal T cell lines (iTCLs) from HLA-DQ2+ celiac patients; test: IFN-γ production; assay type: cell-based, human; conditions: for Hierarchical clustering by intensity of IFN-γ responses (OD peptide / OD medium): 14 patients, Cluster 3.0, Pearson correlation; for IFN-γ response (in words): peptide 30 μg/ml; for Number of patients whose iTCL recognized the peptide (positive IFN-γ response) / Percentage of patients recognizing the peptide: 14 adult HLA-DQ2+ CD patients, positive = IFN-γ at least twice medium alone; for Potency in eliciting T cell responses relative to 33-mer: polyclonal iTCLs or peptide-specific TCCs
Outline: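 iTCLs grown from collagenase-digested jejunal explants in X-Vivo15 with 5% AB serum, stimulated with irradiated PBMC, TG2-deamidated PT-gliadin (50 μg/ml) and IL-15 (10 ng/ml). T cells (3 × 10^4) were incubated with autologous EBV-B cells (6 × 10^4) and TG2-treated peptides (30 μg/ml; 37°C, 4 h, pH 6.8). IFN-γ was measured by ELISA at 48 h. Positive response: ≥2× medium. OD ratios were row/column-normalised, then clustered. Duplicates, ≥3 experiments.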

[2] = test system: DQ2-α-I/III- or DQ2-α-II-specific intestinal T cells; test: Dose-response assays with peptide-pulsed irradiated APCs on iTCLs and TCCs; assay type: cell-based, human
Outline: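 Autologous B-LCL APCs, irradiated, pulsed overnight at 37°C with 10-fold increasing doses of peptide. Peptide deamidated beforehand with TG2 (1:1 enzyme/substrate, 4 h, 37°C, Tris-HCl pH 6.8 with CaCl2, NaCl, DTT). APCs washed before adding T cells (3 × 10^4 iTCL or 1 × 10^4 TCC). IFN-γ ELISA on 48 h supernatants. Mean of duplicates; three separate experiments.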

[3] = test system: DQ2-α-I/III-specific T cell clones from patient CD230204; test: IFN-γ and proliferative responses of 17-mer-specific intestinal T cell clones; assay type: cell-based, human; conditions: TCCs from patient CD230204; peptide 30 μg/ml (8–19 μM)
Outline: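 T cell clones were derived from the patient's intestinal T cell line by limiting dilution with irradiated allogeneic PBMC, B-LCL and PHA. Peptides were deamidated with TG2 (1:1, 4 h, 37°C, Tris-HCl pH 6.8, CaCl2, NaCl, DTT). Each clone (1 × 10^4) was cultured with autologous B-LCL. IFN-γ ELISA on 48 h supernatants; proliferation by [3H]thymidine added for a further 16 h. Duplicates.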

[4] = test system: iTCLs from patient CD041051; test: HLA restriction with anti-HLA-DR and anti-HLA-DQ blocking mAbs; assay type: cell-based, human; conditions: peptide 15 μM; anti-HLA-DR and anti-HLA-DQ mAbs 10 μg/ml
Outline: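 Intestinal T cell lines came from collagenase-digested mucosal explants, expanded with irradiated PBMC, TG2-deamidated peptic-tryptic gliadin (50 μg/ml) and IL-15. For the assay, B-LCL APCs were preincubated 10 min with anti-HLA-DR (clone L243) or anti-HLA-DQ (clone SPV-L3) before peptide. T cells were then added. IFN-γ was measured by ELISA in 48 h supernatants. Duplicate wells, at least three independent experiments.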

[5] = biological target: purified HLA-DQ2 molecules (Homo sapiens, UniProt P01909+P01920); test: HLA-DQ2 binding assay; conditions: read-out: IC50 of binding to purified HLA-DQ2; TG2-deamidated peptides; inhibition of 0.1–1 nM 125I-radiolabeled probe peptide binding to purified HLA-DQ2 (5–500 nM), 48 h in PBS; three or more independent assays
purified HLA-DQ2 molecules, sequence (P01920 33-261, other chains not shown): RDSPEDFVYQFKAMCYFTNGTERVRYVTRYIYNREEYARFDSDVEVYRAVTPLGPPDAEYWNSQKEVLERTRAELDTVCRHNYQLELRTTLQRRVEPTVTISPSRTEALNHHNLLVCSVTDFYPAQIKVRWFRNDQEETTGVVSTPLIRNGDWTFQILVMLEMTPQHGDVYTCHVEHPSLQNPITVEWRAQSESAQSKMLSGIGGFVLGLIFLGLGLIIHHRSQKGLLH

Molecule	Hierarchical clustering by intensity of IFN-γ responses (OD peptide / OD medium) [1]	IFN-γ response (in words) ([1]; iTCL of patient CD090401)	Number of patients whose iTCL recognized the peptide (positive IFN-γ response) [1]	further results
PFPQQPQQPYPQQPQ [DQ2-γ-III]	low intensity of IFN-γ responses	recognized	–	IFN-γ response (in words) ([1]; iTCL of patient CD061204): recognizing
CC(C)C[C@H](NC(=O)[C@H](CCC(N)=O)NC(=O)[C@@H](N)CC(C)C)C(=O)N[C@@H](CCC(N)=O)C(=O)N1CCC[C@H]1C(=O)N[C@@H](Cc1ccccc1)C(=O)N1CCC[C@H]1C(=O)N[C@@H](CCC(N)=O)C(=O)N1CCC[C@H]1C(=O)N[C@@H](CCC(=O)O)C(=O)N[C@@H](CC(C)C)C(=O)N1CCC[C@H]1C(=O)N[C@@H](Cc1ccc(O)cc1)C(=O)O [13-mer] (H-LQLQPFPQPELPY-OH)	strongest and more consistent responses	very high levels of IFN-γ	five	Potency in activating DQ2-α-II-specific iTCLs (dose-response) ([2]; iTCLs from CD041051, APCs pulsed overnight with 10-fold increasing doses of TG2-deamidated peptide): weak stimulatory capacity and only at very high concentration (10 μM); IFN-γ response (in words) ([1]; iTCL of patient CD041051): weak IFN-γ production
QLQPFPQPQLPYPQPQP [17-mer]	strongest and more consistent responses	very high levels of IFN-γ	–	IFN-γ production and proliferation of 17-mer-specific T cell clones [3]: produced high levels of IFN-γ and proliferated; Potency in eliciting T cell responses relative to 33-mer [1]: as potent as 33-mer
LQPQQPFPQQPQQPYPQQPQ [DQ2-γ-V]	low intensity of IFN-γ responses	–	–	IFN-γ response (in words) ([1]; iTCL of patient CD230204): weakly
CC(C)C[C@H](NC(=O)[C@H](CCC(=O)O)NC(=O)[C@@H]1CCCN1C(=O)[C@H](CCC(N)=O)NC(=O)[C@@H]1CCCN1C(=O)[C@H](Cc1ccc(O)cc1)NC(=O)[C@@H]1CCCN1C(=O)[C@H](CCC(N)=O)NC(=O)[C@@H]1CCCN1C(=O)[C@@H](N)CCC(N)=O)C(=O)N1CCC[C@H]1C(=O)N[C@@H](Cc1ccc(O)cc1)C(=O)N1CCC[C@H]1C(=O)N[C@@H](CCC(N)=O)C(=O)N1CCC[C@H]1C(=O)N[C@@H](CCC(N)=O)C(=O)N1CCC[C@H]1C(=O)N[C@@H](Cc1ccccc1)C(=O)O [18-mer] (H-QPQPYPQPELPYPQPQPF-OH)	strongest and more consistent responses	very high levels of IFN-γ	–	–
QIPQQQQIPQQPQQF [Glu-5]	–	weak IFN-γ response	–	–
QLQPFPQPTLPYPQPQS [T65]	strongest and more consistent responses	recognized	four	–
PQLPQFLQPQPYPQPQLPYPQPQPF [25-mer]	strongest and more consistent responses	–	–	Potency in eliciting T cell responses relative to 33-mer [1]: as potent as 33-mer
PQQPQQSFPQQQQPA [DQ2-γ-I]	low intensity of IFN-γ responses	–	5 patients	IFN-γ response (in words) ([1]; iTCL of patient CD230204): weakly
QPQQPFPQPQQPFPWQP [DQ2-ω-1]	strongest and more consistent responses	intermediate IFN-γ levels	five	HLA restriction of recognition [4]: restricted by HLA-DQ2; IFN-γ production and proliferation of 17-mer-specific T cell clones [3]: no cross-reactivity occurred; IFN-γ production at 10-fold increased concentrations of peptide ([2]; iTCLs from patient CD041051): retained stimulatory activity even at low concentrations; Percentage of patients recognizing the peptide [1]: 35%; IFN-γ response (in words) ([1]; iTCL of patient CD041051): very high; IFN-γ response (in words) ([1]; iTCL of patient CD130406): responded
PQPQPFLPQLPYPQPQS [AG11]	strongest and more consistent responses	–	–	–
GQGIIQPQQPAQLIR [DQ2-γ-II]	low intensity of IFN-γ responses	–	–	IFN-γ response (in words) ([1]; iTCL of patient CD061204): recognizing
QQPPFSQQQQSPFSQ [Glt-156]	–	–	no intestinal T cell response	–
CC(C)C[C@H](NC(=O)[C@H](CCC(N)=O)NC(=O)[C@@H](N)CC(C)C)C(=O)N[C@@H](CCC(N)=O)C(=O)N1CCC[C@H]1C(=O)N[C@@H](Cc1ccccc1)C(=O)N1CCC[C@H]1C(=O)N[C@@H](CCC(N)=O)C(=O)N1CCC[C@H]1C(=O)N[C@@H](CCC(N)=O)C(=O)N[C@@H](CC(C)C)C(=O)N1CCC[C@H]1C(=O)N[C@@H](Cc1ccc(O)cc1)C(=O)N1CCC[C@H]1C(=O)N[C@@H](CCC(N)=O)C(=O)N1CCC[C@H]1C(=O)N[C@@H](CCC(N)=O)C(=O)N[C@@H](CC(C)C)C(=O)N1CCC[C@H]1C(=O)N[C@@H](Cc1ccc(O)cc1)C(=O)N1CCC[C@H]1C(=O)N[C@@H](CCC(N)=O)C(=O)N1CCC[C@H]1C(=O)N[C@@H](CCC(N)=O)C(=O)N[C@@H](CC(C)C)C(=O)N1CCC[C@H]1C(=O)N[C@@H](Cc1ccc(O)cc1)C(=O)N1CCC[C@H]1C(=O)N[C@@H](CCC(N)=O)C(=O)N1CCC[C@H]1C(=O)N[C@@H](CCC(N)=O)C(=O)N1CCC[C@H]1C(=O)N[C@@H](Cc1ccccc1)C(=O)O [33-mer] (H-LQLQPFPQPQLPYPQPQLPYPQPQLPYPQPQPF-OH; N-terminus and C-terminus assumed)	strongest and more consistent responses	intermediate IFN-γ levels	7 patients	IFN-γ production and proliferation of 17-mer-specific T cell clones [3]: vigorously reacted; IC50 [5]: 44 nM; Percentage of patients recognizing the peptide [1]: 50%; IFN-γ response (in words) ([1]; iTCL of patient CD041051): high response
PQPQPFPPQLPYPQPQS [AG12]	low intensity of IFN-γ responses	recognized	–	–
SHIPGLERPSQQQPLPPQQTL [Glt(19–39)]	–	–	no intestinal T cell response	–
PFRPQQPYPQPQPQY [Glia-20]	–	–	no responses	–
